This is a sample that favours compounds with a hit; in the whole collection about 2.9% have one here.
Cneo AK release = causes C. neoformans cell lysis. lysis activity, % at 15 µM. AID 651654. adenylate kinase release luminescence, 4 h; normalised: neutral wells 0, clomiphene wells 100. 360,000 compounds, 0.2% hits;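 active = mean lysis activity across replicates of at least 80%, whatever share of replicates individually reach that level; inactive = mean lysis activity below 80%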
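Test system: log-phase Cryptococcus neoformans yeast cells; Quantity: yeast cell density of 5 × 10^6 cells/mL; Buffer or medium: YPD; Doses: single compound concentration per well; Timing: 4 h at 37 °C static, read 1 h later; Measured by: AK luminescence; Read-out basis: lysis from increased AK signal; Control set: Clomiphene as positive control.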
INS-1E GSIS act = GLuc luminescence reporter in INS-1E cells, primary screen for activators of glucose-dependent secretion of insulin; INS-1E GLuc reporter insulin secretion, 2-3 h; activation, % at 16.6 µM; 370,000 compounds, 0.61% hits; AID 743287;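 active = lowest replicate activation of at least 40%, so every replicate reaches that level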;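 also: 0% = median of neutral control wells and 100% = median of IBMX positive control wells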
PAX8 reporter = PAX8 transcriptional activity inhibition. 360,000 compounds, 1.2% hits. RMG-I TPO-luciferase reporter, SteadyGlo, 24 h. inhibition, % at 12.6 µM;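 active = mean replicate inhibition at least 60% with every replicate also reaching 60%; inconclusive = only one of the two criteria is met; inactive = mean below 60% and not all replicates reaching 60%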;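 also: luciferase light reporting Pax8 driven TPO promoter activity; plate controls were median of neutral control wells for no effect and mitoxantrone controls for full effect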
Env fusion inh = blocks HIV Env-driven cell-cell fusion; HeLa-JRFL Env/CEM21 cell fusion, luciferase; AID 651610; inhibition, % at 12.3 µM; 360,000 compounds, 1.1% hits;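 active = mean replicate inhibition score of at least 50 and every replicate individually at or above 50; inconclusive = only one of the two criteria met; inactive = mean below 50 and not all replicates reaching 50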;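 also: 0% = plate neutral controls and 100% = maraviroc near 300 nM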
CDK5 p35 inh = inhibitors of human CDK5/p35 kinase; 330,000 compounds, 0.01% hits; Recombinant CDK5/p35, ADP-Glo luminescence, 60 min; AID 488839; Q00535+Q15078; inhibition, % at 10 µM;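 active = highest replicate inhibition of at least 50% and at least 75% of replicates reaching 50%; inconclusive = only one of the two criteria met; inactive = both criteria failed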;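 also: plate controls were DMSO neutral control for no effect and GW8510 at 10 µM for full effect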
Target sequence (Q00535 whole entry, looked up): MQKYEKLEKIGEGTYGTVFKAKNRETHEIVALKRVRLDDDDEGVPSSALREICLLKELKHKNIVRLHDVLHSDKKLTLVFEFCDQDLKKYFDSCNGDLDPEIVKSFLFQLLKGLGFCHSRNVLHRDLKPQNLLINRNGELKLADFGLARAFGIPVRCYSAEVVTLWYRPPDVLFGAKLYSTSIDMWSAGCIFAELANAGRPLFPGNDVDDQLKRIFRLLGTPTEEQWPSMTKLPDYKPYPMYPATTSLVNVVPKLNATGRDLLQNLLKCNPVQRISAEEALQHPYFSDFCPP
Target sequence (Q15078 whole entry, looked up): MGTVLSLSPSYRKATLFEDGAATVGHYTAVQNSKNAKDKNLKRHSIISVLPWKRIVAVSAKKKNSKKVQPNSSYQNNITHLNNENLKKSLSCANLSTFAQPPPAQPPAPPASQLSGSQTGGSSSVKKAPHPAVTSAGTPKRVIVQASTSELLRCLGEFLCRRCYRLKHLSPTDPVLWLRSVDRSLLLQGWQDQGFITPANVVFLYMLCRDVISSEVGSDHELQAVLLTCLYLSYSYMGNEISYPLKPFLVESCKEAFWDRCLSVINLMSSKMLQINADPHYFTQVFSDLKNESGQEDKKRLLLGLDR
dFosB act = activators of mouse delta FosB homodimer; P13346; purified delta FosB, TAMRA-CDK5 oligo fluorescence polarization; percent of positive-control signal above neutral wells; activation, % at 25 µM; 340,000 compounds, 0.99% hits; AID 493131;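 active = mean activation above about 17%, with every replicate also reaching it, limit read from the data, passing the limit was not always enough; inconclusive = only one of the two conditions met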
An asterisk follows results filed as active; ? = inconclusive; nt = no result shown; [ ] = remark or other dose.

SMILES | Cneo AK release | INS-1E GSIS act | PAX8 reporter | Env fusion inh | CDK5 p35 inh | dFosB act
O=C(NC1CCCCC1)N[C@@H]1C=C[C@@H](CC(=O)N2CCOCC2)O[C@H]1CO | 0 | -5 | nt | nt | nt | nt
COc1ccc([C@H]2CC(=O)C=C(c3cccc(Br)c3)C2)cc1OC | -1 | 13 | 17 | 10 | 1 | 1
O=C(N/N=C/c1c(O)ccc2ccccc12)c1ccc(CO)nc1 | 5 | nt | 71* | -3 | 1 | 13
CC(=O)NC[C@@H]1[C@@H](c2ccc(C3=CCCC3)cc2)[C@@H](CO)N1C(=O)NC(C)C | 112* | 1 | 7 | nt | nt | nt
COc1cc(/C=N\NC(=O)c2ccc(-c3ccccc3)cc2)cc(OC)c1OC(C)=O | -3 | 24 | 100* | -23 | 0 | 7
Cc1cc(=O)[nH]c2ccccc12 | 0 | nt | nt | nt | 0 | -4
COCCNc1ncnc2c1ncn2[C@H]1CN(Cc2cc(OC)c(OC)c(OC)c2)C[C@@H](CO)O1 | 2 | nt | -14 | 12 | nt | nt
C[C@@H]1CN([C@H](C)CO)C(=O)c2cc(NC(=O)Nc3cccc4ccccc34)ccc2O[C@@H](C)CCCCO[C@H]1CN(C)Cc1ccc2c(c1)OCO2 | 0 | -18 | 69* | 19[16.7 µM] | nt | nt
COc1ccc(C2=Nc3ccccc3N(C(=O)Cc3cc(OC)cc(OC)c3)C2C(=O)NC(C)(C)C)cc1 (stereo not given) | nt | -15 | 0 | 55* | nt | nt
N#CC(C#N)=C1C=CC=CN1/C(=C\c1ccco1)C(=O)c1ccccc1 | nt | 48 | 122* | -309 | 0 | -9
C(=N\Nc1nc2ccccc2[nH]1)/c1ccncc1 | nt | -12 | -144 | 7 | 7 | 1
COc1ccc(S(=O)(=O)N2CCc3ccccc32)cc1C(=O)Nc1cccnc1 | -2 | 50* | 14 | 9 | 1 | 0
C[C@@H]1CN([C@H](C)CO)S(=O)(=O)c2ccc(C#Cc3ccc(F)cc3)cc2O[C@H]1CN(C)C(=O)NC1CCCC1 | 82* | -14 | nt | 21[16.7 µM] | nt | nt
COc1ccc(C(=O)/C(=C\c2ccco2)N2C=CC=CC2=C(C#N)C#N)cc1 | -1 | nt | nt | nt | -1 | -8
Cc1ccc(S(=O)(=O)N2C[C@H]3n4c(=O)ccc(=O)n4C[C@H](OC(=O)NCC4CCCCC4)[C@@]3(O)C2)cc1 | -3 | -12 | 73* | 25 | nt | nt
CCn1c(COc2ccc(C)cc2)nnc1SCC(=O)NNC(=O)c1ccc(OC)cc1 | -3 | -2 | -18 | 6 | -3 | -1
BrC(=C\c1ccccc1)/C=N/n1cnnc1 | nt | nt | 95* | -181 | 1 | -5
COc1ccc(S(=O)(=O)N(C)C[C@H]2Oc3ccc(NC(=O)Nc4ccc(C(F)(F)F)cc4)cc3C(=O)N([C@H](C)CO)C[C@H]2C)cc1 | 0 | -1 | nt | 3[16.7 µM] | nt | nt
C[C@H]1CN([C@@H](C)CO)C(=O)c2c(c3ccccc3n2C)-c2ccccc2CO[C@@H]1CN(C)C(=O)Cc1ccccc1 | -1 | -1 | 13 | 59*[16.7 µM] | nt | nt
CCOC(=O)C1=C(C)NC2=C(C(=O)CC(C)(C)C2)C1c1ccc(O)c(OCC)c1 (stereo not given) | -1 | 24 | 14 | -12 | 0 | -6
C[C@@H]1CN([C@H](C)CO)C(=O)c2cc(NC(=O)CCC(F)(F)F)ccc2O[C@@H](C)CCCCO[C@@H]1CN(C)Cc1ccc(C(F)(F)F)cc1 | 2 | -16 | 83* | 18[16.7 µM] | nt | nt
COc1ccccc1S(=O)(=O)N1CC[C@@H]2[C@@H](CO)Nc3ccc(-c4ccc(F)cc4)cc3[C@@H]21 | -14 | 3 | 71* | nt | nt | nt
CNc1nc(Nc2ccc(C)c(Cl)c2)c2cnn(C)c2n1 | 7 | 2 | -10 | 20 | 0 | -6
O=C1NCC(=O)N2[C@@H]1C[C@@H](C(=O)NCc1ccc(F)cc1)[C@H]2c1ccc(O)cc1 | -1 | nt | -15 | 15[16.7 µM] | nt | nt
C[C@@H]1CN([C@H](C)CO)C(=O)c2cc(NC(=O)NC3CCCCC3)ccc2O[C@@H]1CN(C)C(=O)Nc1ccc(C(F)(F)F)cc1 | -1 | -5 | 8 | -2[16.7 µM] | nt | nt
SMILES | Cneo AK release | INS-1E GSIS act | PAX8 reporter | Env fusion inh | CDK5 p35 inh | dFosB act
C=CCOC(=O)C(=O)/C=C/c1ccc(OC)cc1 | 0 | nt | 4 | 6[16.7 µM] | nt | nt
O=C(C[C@@H]1C=C[C@@H](NC(=O)c2cccc(F)c2)[C@H](CO)O1)NCCN1CCCC1 | 95* | 2 | -4 | -1[16.7 µM] | nt | nt
COc1ccc(S(=O)(=O)N(C)C[C@@H]2OCCCC[C@@H](C)Oc3ccc(NC(=O)Nc4ccccc4)cc3C(=O)N([C@@H](C)CO)C[C@H]2C)cc1 | 53 | -20 | 5 | 36[16.7 µM] | nt | nt
C[C@@H]1CCCCO[C@H](CN(C)Cc2ccc3c(c2)OCO3)[C@H](C)CN([C@H](C)CO)C(=O)c2cc(NC(=O)NC3CCCCC3)ccc2O1 | 56 | -33 | -3 | 8[16.7 µM] | nt | nt
O=C(NC[C@H]1[C@H](c2ccccc2)[C@H](CO)N1C(=O)Cc1cccnc1)C1CCC1 | 81* | 13 | -3 | nt | nt | nt
CCN1CCN(Cc2ccc(NC(=O)c3cccc(-c4ccc5nc(NC(=O)C6CC6)sc5n4)c3)cc2C(F)(F)F)CC1 | nt | 143* | 80* | 21 | nt | nt
C[C@@H](NC(=O)C[C@H]1C=C[C@H](NC(=O)C2CCOCC2)[C@@H](CO)O1)c1ccccc1 | 0 | 15 | -5 | 8[16.7 µM] | nt | nt
CCOC(=O)[C@H]1[C@H]2COc3ccc(OC)cc3[C@@H]2N2C(=O)CN(Cc3ccc(Cl)cc3)C(=O)[C@@]12C | 1 | -52 | -5 | 63* | -1 | -4
COc1ccc(CN(C)C(=O)c2ccc(OCC(=O)Nc3cccc(C(F)(F)F)c3)c(OC)c2)c(OC)c1 | -2 | -36 | 37 | 76* | 0 | -20
Cc1ccc(S(=O)(=O)N(C)C[C@H]2Oc3ncc(-c4ccncc4)cc3C(=O)N([C@@H](C)CO)C[C@H]2C)cc1 | 0 | 3 | nt | -8[16.7 µM] | nt | nt
CCC(=O)N1[C@@H]2Cn3c(cccc3=O)[C@H]1[C@@H](C(=O)NC1CCCC1)[C@@H]2CO | nt | 5 | nt | nt | nt | nt
O=C(C=C=Nc1ccccc1)C(=O)N=C=Cc1ccccc1 | -2 | -4 | 80* | -13 | 1 | -2
